Assay outcomes (PubChem)
Sampled rows, rich in hits. Any-hit rate of the full collection: about 2%.
LGR2 inh = Drosophila LGR2 receptor signaling inhibition; inhibition, % at 9.99 µM; HEK293 LGR2, CRE-luciferase, bursicon-stimulated, 4 h; actives 0.35% (n = 380,000);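 active = drop in luminescence signal, shown as inhibition above about 50% in the replicate tests, limit read from the data, passing the limit was not always enough; inconclusive = probably only some replicates passing the limit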;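 note: agonist challenge used bursicon conditioned medium at about half maximal strength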
Xi reactivation = reactivates the inactive X chromosome in mouse fibroblasts; actives 0.055% (n = 360,000); activation, % at 7.58 µM; AID 743238; XiGFP mouse fibroblasts, % GFP-positive cells imaging, 3 d; cells co-treated with 5-aza-dC sensitizer; scaled so ellipticine positive control = 100%;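 active = mean normalized replicate activation at least 10% and every replicate at or above 10%; inconclusive = only one of the two criteria met; inactive = mean below 10% and not all replicates reach 10%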;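 note: 0% = median of on-plate neutral control wells and 100% = ellipticine 6 µM median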
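System: 68-5-11 XiGFP fibroblast line | Buffer or medium: DMEM containing 5-aza-dC | Compound: Single point | Times: Compounds 3 days, fix/stain 15 min at room temperature | Benchmarks: Positive control ellipticine, 6 µM final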
CaV13 ICDI inh = Disruptors of the CACNA1D IQ motif to Ca2+-dependent inactivation inhibitor domain association, primary screening, Förster resonance energy transfer in intact living …. inhibition, % at 12.3 µM. HEK cells, CFP/YFP FRET ICDI-IQ, plate reader, 10 min; percent FRET-ratio fall versus neutral wells. actives 0.098% (n = 340,000);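 active = mean replicate inhibition of at least 30% and at least 1% of replicates passing that level; inconclusive = only one of the two criteria is met; inactive = neither criterion is met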;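 note: 0% = median of the neutral control wells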
TROY signal inh = TROY signaling inhibition | Q293 LMP1-TROYcd NF-kB luciferase reporter, 4 h | inhibition, % at 10 µM | actives 0.98% (n = 360,000);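 active = compounds whose plate-normalised and pattern-corrected inhibition of the luciferase reporter signal at the single screening dose is 50% or more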
TWEAK-Fn14 inh = blocks TWEAK-Fn14 interaction in a reporter cell assay | actives 2% (n = 360,000) | inhibition, % at 10 µM | TWEAK-stimulated Fn14 reporter cells, luciferase luminescence, 8 h; in the data active = inhibition above about 50%
An asterisk follows results filed as active; u = inconclusive; x = not tested or not shown; + = active, no number.

SMILES	LGR2 inh	Xi reactivation	CaV13 ICDI inh	TROY signal inh	TWEAK-Fn14 inh
CN(C)Cc1c(C(C)(C)O)[nH]c2ccc(C(F)(F)F)cc12	-12	0	-9	-4	-15
Cc1ccc(C)c(N2CCN(C(=O)CCS(=O)(=O)c3ccc4c(c3)NC(=O)C(C)S4)CC2)c1 (configuration not stated)	17	0	-11	44	72*
C[C@@H]1CCCCO[C@@H](CN(C)C)[C@@H](C)CN([C@H](C)CO)C(=O)c2cc(NC(=O)C3CCCCC3)ccc2O1	-4	0	x	x	x
O=C(Nc1ccc(Cl)cc1)/C(=C/c1cccc(O)c1)c1nc2ccccc2s1	86*	1	-2	83*	104*
COc1ccccc1N1C(C)=CC(=C(C#N)c2nc3ccccc3s2)C=C1C	x	0	-16	72*	83*
N#Cc1c2ccc(O)cc2n2ccccc12	23	0	+	6	56*
CCC(=O)N1C[C@@H](O)COC[C@H]2O[C@@H](CC(=O)N3CCCCC3)CC[C@@H]21	5	0	x	x	x
c1cc2c(cc1C1=NNC(=NC3CC3)SC1)OCCO2	55*	0	-18	89*	104*
CCN1/C(=C/C=C/C=C/C=C/c2sc3ccccc3[n+]2CC)Sc2ccccc21	-2	0	-20	-1	-1
COc1ccc2c3c(n(C)c2c1)[C@H](CO)N(C(=O)CC1CC1)CC31CN(C(=O)C2CCC2)C1	-1	0	x	x	x
Cc1cc(C2=NNC(=NC3CC3)SC2)c(C)n1-c1ccccc1F	95*	0	1	89*	104*
O=C(CCCN1C(=O)/C(=C/c2ccccc2Cl)SC1=S)NNC(=O)c1ccc(Cl)cc1	6	0	-3	66*	53*
C[C@@H]1CCCCO[C@H](CN(C)Cc2ccccc2)[C@@H](C)CN([C@@H](C)CO)C(=O)c2cc(NC(=O)c3ccncc3)ccc2O1	6	0	x	x	x
O=C1CCCCCCCN1Cc1ccccc1	8	0	-5	0	17
CC[C@@H](C(=O)[C@@H](C)[C@@H](O)[C@H](C)CCc1ccc(C)c(O)c1C(=O)O)[C@H]1O[C@](CC)([C@H]2CC[C@](O)(CC)[C@H](C)O2)C[C@@H]1C	70*	0	-5	76*	86*
CN1/C(=C\C(=O)c2ccco2)C(C)(C)c2ccccc21	25	x	-4	36	61*
CCn1c(CCNC(=O)c2ccc(OC)cc2)nnc1SCc1ccc(Cl)cc1Cl	13	x	-8	63*	12
CC1(C)CC[C@]2(C(=O)O)CC[C@]3(C)C(=CCC4[C@]56CC[C@@](O)(OC5)C(C)(C)C6CC[C@]43C)C2C1 (some centres not stated)	x	x	x	65*	23
Cc1nn(CCc2nn[nH]n2)c2nc(-c3ccc(C4CCCCC4)cc3)cc(C(F)(F)F)c12	14	0	14	56*	26
Oc1ccccc1Nc1nc(NCc2ccco2)c2ccccc2n1	-20	0	-5	13	13
C[C@@H]1CCCCO[C@@H](CN(C)C(=O)Nc2ccc(F)cc2)[C@@H](C)CN([C@H](C)CO)C(=O)c2cc(NC(=O)Nc3ccc(F)cc3)ccc2O1	11	0	x	x	x
CN1c2ccccc2C(C)(C)C12C=Cc1cc(O)ccc1O2 (configuration not stated)	18	x	-9	34	53*
Cc1ccccc1NC(=O)c1ccc(NS(=O)(=O)c2cc(C(C)(C)C)cc(C)c2C)cc1	20	0	-3	37	52*
CC(C)c1nnc(NC(=O)CCS(=O)(=O)Cc2ccccc2)s1	2	0	-2	-8	11
C[C@@H]1CN([C@H](C)CO)C(=O)Cc2cc(NC(=O)c3ccncc3)ccc2O[C@@H]1CN(C)S(=O)(=O)c1ccccc1	-5	0	x	x	x
SMILES	LGR2 inh	Xi reactivation	CaV13 ICDI inh	TROY signal inh	TWEAK-Fn14 inh
CNC(=O)C[C@H]1CC[C@@H]2[C@H](COc3ccc(NC(=O)c4ccc(OC)cc4)cc3C(=O)N2C)O1	11	0	x	x	x
CCNC(=O)C[C@H]1C=C[C@H](NS(=O)(=O)c2ccc(C)cc2)[C@@H](CO)O1	0	-1	x	x	x
CCOc1ccc(-c2nnc(-c3ccccc3)o2)cc1	x	x	x	34	81*
CSc1nnc(N(CCC#N)CCC#N)s1	x	x	x	-6	-6
O=C1CC(c2ccccc2)CC(O)=C1C=NCc1ccncc1 (configuration not stated)	-2	0	3	-3	11
O=[N+]([O-])c1ccc(N/N=C/c2sc(N3CCOCC3)nc2-c2ccccc2)c(S(=O)(=O)Nc2ccc(Cl)cc2)c1	5	87*	-105	59*	61*
C=CCN1C(=O)S/C(=C/c2ccc(Sc3nc4ccccc4[nH]3)o2)C1=O	-19	0	-15	52*	73*
CCC(=O)Nc1ccc2c(c1)C(=O)N(C)[C@@H]1CC[C@@H](CC(=O)NC3CCCC3)O[C@H]1CO2	-1	0	x	x	x
COc1ccc(NS(=O)(=O)c2cc(NC(=O)c3nn(C)c(=O)c4ccccc34)ccc2OC)cc1	2	0	10	-9	53*
COc1ccc2c3c(n(C)c2c1)[C@H](CO)N(C(=O)NC(C)C)CC31CCN(CC2CC2)CC1	8	0	x	x	x
Cc1cc2oc(=O)cc(Cn3ncc(Cl)c(Cl)c3=O)c2cc1Cl	x	x	x	83*	80*
O=C(O)c1cccc(NC(=S)N/N=C/c2ccccn2)c1	72*	0	-3	-41	-43
OC1(c2cccc(C(F)(F)F)c2)CCN(c2ncnc3c2[nH]c2ccccc23)CC1	x	x	-6	53*	58*
O=C(N/N=C/c1cc([N+](=O)[O-])ccc1O)C12CC3CC(CC(C3)C1)C2	7	1	-7	-15	-10
CN1C(=O)c2cc(NC(=O)c3ccc(C(F)(F)F)cc3)ccc2OC[C@@H]2O[C@@H](CC(=O)O)CC[C@@H]21	-10	0	x	x	x
Cc1cccc(Nc2nc(NCc3ccco3)c3ccccc3n2)c1	x	0	-8	30	86*
CC(C)(C)OC(=O)NCCCCCNC(=O)c1[nH]cnc1C(=O)Nc1cc(Br)ccc1F	17	0	-5	22	76*
C[C@@]12C(=O)OC(=O)[C@]1(C)C1CCC2O1	18	0	-5	66*	98*
COc1ccc(S(=O)(=O)Nc2ccc3c(c2)OCCO3)cc1OC	-2	0	-2	21	55*
Cc1cc2[nH]c3c4ccccc4nc(C)c3c2cc1C	-8	0	9	78*	-72
O=C(N/N=C/c1ccc(Cl)cc1)c1n[nH]c2c1CCCC2	-74	1	-5	-29	-3
C[C@@H]1CN([C@@H](C)CO)S(=O)(=O)c2ccc(C#C[C@@H](C)O)cc2O[C@@H]1CN(C)CC1CCOCC1	-4	0	x	x	x
Cc1c(Cl)c(=O)n2c(=O)c(Cl)c(C)n12	x	0	+	-6	-11
Cc1ccc(S(=O)(=O)N[C@H]2CC[C@@H](CC(=O)NCc3ccc(Cl)c(Cl)c3)O[C@@H]2CO)cc1	3	-1	x	x	x
O=C(Nc1ccc2c(c1)OCO2)N[C@H]1C=C[C@H](CC(=O)N2CCN(c3ccccc3)CC2)O[C@@H]1CO	17	0	x	x	x
COc1ccc(C(=O)c2sc(Nc3ccccc3)nc2N)cc1	-4	0	-6	25	45
O[C@H]1C[C@H](c2ccccc2)N(CC2CCCCC2)C[C@@H]1n1cc(C2CC2)nn1	18	0	-6	-19	64*
Fc1ccc(-c2csc3ncnc(N4CCN(c5ccccc5)CC4)c23)cc1	14	0	-3	34	32
